Assay results from different studies.
Lines come from different studies, so protocols differ.
Organism: Clostridioides difficile
Effect on: microbial growth

`O=C(O)Cc1ccc(Oc2ccc(-c3noc(-c4ccc(O)cc4)n3)cc2)cc1` gave an MIC of 50 µg/mL (broth dilution; 48 h).
`Oc1cc(-c2nc(-c3ccc(Oc4ccc(C(F)(F)F)cc4)cc3)no2)cc(F)c1O` has an MIC of 128 µg/mL (broth dilution; ATCC43255; 48 h).
For `O=C(NCc1nc(-c2ccc(Br)cc2)c[nH]1)[C@H]1CSC(c2ccccn2)=N1`, the MIC was over 50 µg/mL (broth dilution; R20291; 24 h).
For `N#Cc1ccc(Oc2ccc(-c3noc(-c4ccc(O)cc4)n3)cc2)cc1`, the MIC was 8 to 128 µg/mL (broth dilution; ATCC43255; 48 h).
For `Cl.NCCCc1ccc(Oc2ccc(-c3noc(-c4ccc(O)cc4)n3)cc2)cc1`, the MIC was 2 µg/mL (broth dilution; 48 h).
`Cc1ncc([N+](=O)[O-])n1CCO` gave an MIC of over 0.5 µg/mL (broth dilution; 630).
For `O=C(Nc1ncc([N+](=O)[O-])s1)C1CCCCC1`, the MIC was 5.9 µM (agar dilution; VPI10463; 18 h).
For `COCCNc1ccc(-c2nc(-c3ccc(Oc4ccccc4)cc3)no2)cc1`, the MIC was 8 µg/mL (broth dilution; 48 h).
For `O=C(NCc1nc(-c2ccc(Br)cc2)c[nH]1)Nc1nc2ccc(OC(F)(F)F)cc2s1`, the MIC was 12.5 to 25 µg/mL (broth dilution; R20291; 24 h).
The MIC of `Oc1ccc(Oc2ccc(-c3noc(-c4ccc(O)cc4)n3)cc2)cc1` is reported as 8 to 128 µg/mL (broth dilution; ATCC43255; 48 h).
